These results are taken from PubChem BioAssay.

Active and inactive are the calls of the source.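 How the source made its calls, unless noted: active means fluorescence slope after compound addition differing from the mean of all tested samples at 99.7% confidence, mostly higher but some lower; inactive means the rest.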

Assay [1] in a line: inhibitors of TNFa-induced NFkB p65 translocation, primary screen, imaging, HUVEC, MLSMR starter and 10KST1 sets (AID 438;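 active means inhibition above 20% together with a positive visual image hit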;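 further: compound added about 3h40 before a 20 min TNFalpha stimulation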;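 on inhibition: signal is the nuclear over cytoplasmic p65 intensity ratio per well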). The settings on record: HUVEC TNFa-induced p65 nuclear translocation; cell count: measured here: nuclei count (cytotoxicity indicator), at 2.08 µM; inhibition: at 2 µM, stronger effect = higher value, 0% TNFa-plus-vehicle, 100% no-TNFa wells.
Assay [2] is described as follows: endothelial E-selectin expression blockers – imaging, HUVEC, immunofluorescence, MLSMR starter and 10KST1 sets, primary screen (AID 487;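 active means visually confirmed hit in the image check and inhibition above 20%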;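 on inhibition: signal is fraction of cell area covered by stained E-selectin grains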;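 on nuclei count: 100% = median nuclei count of all wells on the same plate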). The settings on record: HUVEC TNFalpha-induced E-selectin immunofluorescence imaging, at 2 µM; inhibition: stronger effect = higher value; nuclei count: measured here: cell number, toxicity.
A short description of assay [3]: Primary imaging screen for DUSP6 inhibitors that restore phospho-Erk in transfected HeLa cells, chemical complementation (AID 609;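 active means compounds giving at least 50% inhibition in the cell-based MKP-3 phosphatase rescue imaging test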;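 on inhibition: phospho-Erk level distribution per well compared with pooled transfected vehicle control wells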). The settings on record: HeLa MKP-3 transfected, phospho-Erk imaging KS statistic, at 10 µM, cells stimulated with TPA for 15 min.
Assay [4] concerns the target Dual specificity protein phosphatase 6 (Homo sapiens) (UniProt Q16828). The description is as above. To be noted: HeLa MKP-3 transfected, phospho-Erk imaging KS statistic; at 10 µM; stronger effect = higher value; cells stimulated with TPA for 15 min.
The target in assay [5] is Voltage-gated potassium channel subunit beta-2 (Rattus norvegicus) (UniProt P62483). As to the kind of experiment: inhibitors of rat Kvbeta2 reductase activity – biochemical, NADPH fluorescence, primary screen (AID 622;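 active means fluorescence slope higher than the sample average by over 3 SD, cut at about -0.22 in these data, passing the limit was not always enough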;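 further: slope of raw intensity against log time taken from 70 to 1610 s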). To be noted: recombinant KvBeta, 4-cyanobenzaldehyde reduction, at 10 µM, stronger effect = higher value.
Voltage-gated potassium channel subunit beta-2 (Rattus norvegicus), sequence (P62483 whole entry, looked up): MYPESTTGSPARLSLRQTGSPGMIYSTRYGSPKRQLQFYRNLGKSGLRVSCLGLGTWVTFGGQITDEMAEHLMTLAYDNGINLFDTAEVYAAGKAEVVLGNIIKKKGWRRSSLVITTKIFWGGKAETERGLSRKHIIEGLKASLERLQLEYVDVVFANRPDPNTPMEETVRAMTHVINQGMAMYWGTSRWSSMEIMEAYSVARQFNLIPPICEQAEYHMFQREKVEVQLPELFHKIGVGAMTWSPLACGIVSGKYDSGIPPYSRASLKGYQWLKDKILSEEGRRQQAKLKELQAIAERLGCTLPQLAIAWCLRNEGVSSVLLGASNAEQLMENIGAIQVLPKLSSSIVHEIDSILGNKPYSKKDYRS
For assay [6] the target is unchanged. As to the kind of experiment: enhancers of rat Kvbeta2 NADPH turnover – biochemical, NADPH fluorescence, primary screen (AID 623;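 active means NADPH fluorescence slope more negative than the mean of all samples by about 3 SD, 99.7% confidence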;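 further: fluorescence intensity change per second fitted from 20 to 320 s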). To be noted: Recombinant KvBeta, NADPH fluorescence decrease slope, 10 min; at 10 µM; stronger effect = lower value.
Assay [7] deals with Muscarinic acetylcholine receptor M4 (Homo sapiens) (UniProt P08173). Put plainly: M4-linked GIRK flux change, two-sided – cell-based, HEK293 M4/GIRK, thallium flux, BTC-AM, M4 allosteric agonist project, primary screen (AID 625).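 Further: thallium influx through GIRK channels coupled to M4 in HEK293 cells with BTC-AM dye.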 The settings on record: at 10 µM, actives lie on both sides. In a few lines: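 Assay system: HEK293 cells with M4 receptor and GIRK channels / Controls: carbachol and DMSO controls / Schedule: 1 h dye loading, 2 min kinetic read / Technique: kinetic fluorescence with BTC-AM dye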
Muscarinic acetylcholine receptor M4 (Homo sapiens), sequence (P08173 whole entry, looked up): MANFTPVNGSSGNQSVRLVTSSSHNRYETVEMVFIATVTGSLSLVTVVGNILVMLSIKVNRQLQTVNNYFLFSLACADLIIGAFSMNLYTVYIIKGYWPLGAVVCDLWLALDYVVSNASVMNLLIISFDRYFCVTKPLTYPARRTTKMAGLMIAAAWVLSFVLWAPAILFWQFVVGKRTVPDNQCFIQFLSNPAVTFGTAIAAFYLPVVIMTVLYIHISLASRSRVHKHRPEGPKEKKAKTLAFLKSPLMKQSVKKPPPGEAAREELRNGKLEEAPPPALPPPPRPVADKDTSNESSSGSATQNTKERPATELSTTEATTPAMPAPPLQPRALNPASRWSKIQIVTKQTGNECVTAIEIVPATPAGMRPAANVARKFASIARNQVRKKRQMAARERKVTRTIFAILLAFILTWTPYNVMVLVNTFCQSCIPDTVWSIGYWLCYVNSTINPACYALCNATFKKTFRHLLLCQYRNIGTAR

Assay [8] is described as follows: inhibitors of larval lipid processing in zebrafish, primary screen, whole organism, PED6 fluorescence, gall bladder and intestine (AID 686;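 active means a full or partial loss of lipid-probe fluorescence in the fish gall bladder, intestine or both, judged by eye; inactive means no fluorescence loss, or compound toxic to the fish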;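 further: larvae 5 to 7 days old with five fish per well; signal comes from phospholipase A2 cleavage of quenched PED6 carried via bile; overnight exposure to compound and PED6 before scoring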). The settings on record: Zebrafish larvae PED6 lipid processing, fluorescence scoring; screened at 20 µM (by protocol). In a few lines:
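Doses: 20 µM single dose. Test system: live zebrafish larvae aged 5-7 days, whole organism. Quantity: five larvae per well. Measured by: By-eye fluorescence microscopy. Reagent: ingested quenched lipid PED6 at 100 nM. Read-out: visual per-well fluorescence inhibition score. Times: overnight exposure of larvae to compound plus PED6.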

Assay [9] is described as follows: loss of swimming-algae plug formation – whole organism, Chlamydomonas reinhardtii, WT vs cilia-less mutant, absorbance, 96-well, primary screen (AID 463189;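 active means inhibition at or above 50% relative to wild type and mutant plate controls; inactive means inhibition below 50%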;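 further: 0% = wild type cc124 cells in DMSO and 100% = ciliumless bld1 mutant cells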). The settings on record: Chlamydomonas reinhardtii gravitaxis, OD600 absorbance, 2 days; at 10 µM; stronger effect = higher value.
Where [10] appears, read: measured here: cell density z-score.
Setting [11] is: measured here: nuclear c-Myc green intensity z-score.
[12] abbreviates: measured here: nuclear pErk red intensity z-score, stronger effect = higher value.

Dual specificity protein phosphatase 6 (Homo sapiens), sequence (Q16828 whole entry, looked up): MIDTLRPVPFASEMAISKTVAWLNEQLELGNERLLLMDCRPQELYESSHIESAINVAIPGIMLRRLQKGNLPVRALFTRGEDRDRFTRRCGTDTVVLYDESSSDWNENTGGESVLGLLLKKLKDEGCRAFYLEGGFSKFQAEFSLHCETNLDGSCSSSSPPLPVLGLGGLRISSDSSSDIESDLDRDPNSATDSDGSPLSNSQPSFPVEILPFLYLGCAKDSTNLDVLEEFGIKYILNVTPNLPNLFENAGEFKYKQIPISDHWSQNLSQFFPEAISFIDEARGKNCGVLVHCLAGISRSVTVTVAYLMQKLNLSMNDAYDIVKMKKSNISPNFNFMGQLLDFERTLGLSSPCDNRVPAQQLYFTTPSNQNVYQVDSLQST

By inhibition is commonly meant the change of the read-out against control, counted positive when it falls. As to `CNC(=O)CCn1nc(-c2ccccc2)c2ccccc2c1=O`, in assay [1], the cell count stood at 737. The inhibition in [1] was -2.4% (inactive); in [2], -67.9% (inactive); in assay [4] it was 11.4% (inactive); in assay [9], 10.7% (inactive). The nuclei count in assay [2] came out at 156%. Besides, the z-score was 1.04 in [3] (setting [10]), -1.35 in [3] (setting [11]) and -0.0887 in [3] (setting [12]). The fluorescence slope in assay [5] is -0.455 (inactive); in assay [7], 0.00449 (inactive). Moreover, the NADPH fluorescence slope in [6] is -2.4e-05 (inactive). In addition, in assay [8], the call was inactive.

Regarding `CCC1CC2(C)NC(=O)c3c(sc4c3CC(C)(C)OC4)N2C1=O` (configuration not stated), the cell count in assay [1] amounted to 497. For the same compound, the inhibition is -0.8% (inactive) in assay [1], -48.8% (inactive) in assay [2], 1.98% (inactive) in [4] and 31.2% (inactive) in [9]. In [2], this compound registered a nuclei count of 175%. The z-score was 0.444 in assay [3] (setting [10]), 0.00352 in assay [3] (setting [11]) and -0.401 in assay [3] (setting [12]). The fluorescence slope in [5] was -0.397 (inactive); in assay [7], 0.00496 (inactive). Further, the NADPH fluorescence slope in [6] was 3.9e-06 (inactive). For the same compound, the compound was classed as inactive in assay [8].

`CCNC(=O)COn1c(SCC(=O)NCC)nc2ccccc2c1=O`: the cell count in [1] was found to be 763. The inhibition in assay [1] was 2.9% (inactive); in assay [2], 10% (inactive); in [4], -4.7% (inactive); in assay [9] it was -4.94% (inactive). Further, the nuclei count in assay [2] came to 174%. The figures for the z-score in assay [3] (setting [10]), in assay [3] (setting [11]) and in assay [3] (setting [12]) were 0.564, 0.056 and 0.704, respectively. Moreover, the fluorescence slope in [5] was -0.443 (inactive); in assay [7] it was 0.00588 (inactive). Moreover, the NADPH fluorescence slope in assay [6] is -4.1e-05 (inactive). In assay [8], the result was inactive.

For `Cn1c(NCCCO)nc2c1c(=O)n(Cc1ccccc1F)c(=O)n2C`, in assay [1], the cell count was found to be 691. Besides, the inhibition was -14.5% (inactive) in [1], -160% (inactive) in assay [2], 1.9e-07% (inactive) in assay [4] and 7.04% (inactive) in [9]. The compound also registered a nuclei count in assay [2] of 167%. The z-score in assay [3] (setting [10]) was -0.594; in [3] (setting [11]), -1.48; in assay [3] (setting [12]) it was 0.588. Further, the fluorescence slope is -0.512 (inactive) in assay [5] and 0.00567 (inactive) in assay [7]. In assay [6], the NADPH fluorescence slope is -3.1e-05 (inactive). For the same compound, the call in assay [8] was inactive.

Turning to `CCCCc1nc(N2CCOCC2)c(C#N)c2c1CCCC2`, the cell count in assay [1] is 559. In addition, the inhibition is -11.7% (inactive) in assay [1], -89.9% (inactive) in assay [2], -15.1% (inactive) in [4] and 11.9% (inactive) in assay [9]. The nuclei count in assay [2] was determined as 141%. The z-score in assay [3] (setting [10]) is 0.356; in [3] (setting [11]), 0.825; in [3] (setting [12]), 0.364. The fluorescence slope was -0.449 (inactive) in [5] and 0.00395 (inactive) in assay [7]. The NADPH fluorescence slope in assay [6] was -0.000117 (inactive). The compound was classed as inactive in [8].

Take `CC(C)CCNc1nc2c(cc1C#N)COC(C)(C)C2`: in assay [1], the cell count was 536. For the same compound, the inhibition in assay [1] was -6.5% (inactive); in assay [2], -22.1% (inactive); in assay [4], 22.1% (inactive); in assay [9] it was -19.8% (inactive). The compound further had a nuclei count in assay [2] of 143%. In addition, the z-score is 1.89 in assay [3] (setting [10]), -0.595 in [3] (setting [11]) and -1.16 in assay [3] (setting [12]). The values for the fluorescence slope in assay [5] and in assay [7] were -0.426 (inactive) and 0.00455 (inactive), respectively. Moreover, in [6], the NADPH fluorescence slope was -5.9e-05 (inactive). Besides, the result in assay [8] was inactive.

Turning to `CCC(CC)n1[nH]c(=O)cc1N`, the cell count in [1] came out at 392. In addition, the inhibition in assay [1] was -15.4% (inactive); in assay [2] it was -166% (inactive); in assay [4], 7.73% (inactive); in [9] it was 7.67% (inactive). The compound further gave a nuclei count in [2] of 144%. Further, the z-score in [3] (setting [10]) is 2; in assay [3] (setting [11]), -1.52; in [3] (setting [12]), -0.418. In addition, the fluorescence slope was -0.46 (inactive) in assay [5] and 0.0051 (inactive) in [7]. In assay [6], the NADPH fluorescence slope was -9.4e-05 (inactive). Further, the outcome in assay [8] was inactive.

As to `CCNc1sc(C(=O)c2cccs2)c(N)c1C#N`, in assay [1], the cell count was 583. The inhibition is 0.3% (inactive) in assay [1], -26.4% (inactive) in assay [2], 10.9% (inactive) in assay [4] and 24.6% (inactive) in [9]. The compound further came in with a nuclei count in assay [2] of 114%. Moreover, the values for the z-score in assay [3] (setting [10]), in assay [3] (setting [11]) and in [3] (setting [12]) were 0.394, -0.752 and 0.076, respectively. Further, the fluorescence slope in assay [5] was -0.442 (inactive); in assay [7], 0.00473 (inactive). The NADPH fluorescence slope in [6] is -4.6e-05 (inactive). The call in assay [8] was inactive.

Take `COc1cc(/C=N/n2nnnc2N)ccc1O`: the cell count in assay [1] came to 594. Moreover, the inhibition in [1] is -13% (inactive); in assay [2] it was -19.6% (inactive); in assay [4], 17.7% (inactive); in assay [9], 14% (inactive). The nuclei count in assay [2] worked out at 150%. Besides, the z-score in assay [3] (setting [10]) is 0.109; in assay [3] (setting [11]), -0.705; in [3] (setting [12]) it was -0.571. For the same compound, the fluorescence slope is -0.448 (inactive) in assay [5] and 0.00627 (inactive) in assay [7]. Besides, in assay [6], the NADPH fluorescence slope was -0.000221 (inactive). For the same compound, in assay [8], the outcome was inactive.
